From the RNAGym collection of RNA variant scans (doi:10.1126/science.aae0568)
Fewer inactive variants are shown than the library holds.

B1: tRNA (parent)
chain: GUUCCGUUGGCGUAAUGGUAACGCGUCUCCCUCCUAAGGAGAAGACUGCGGGUUCGAGUCCCGUACGGAACG

Variants of: B1
Assay: yeast fitness relative to wild type (ratio to wild type); higher = fitter; tRNA-Arg(CCU), competitive growth, 37 C, YPD
Method in brief: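 Gene amplicons from the start population and from each of six end populations were read by 100-nucleotide paired-end sequencing. Those end populations came from pooled Saccharomyces cerevisiae strains carrying tRNA-Arg(CCU) gene variants at the native locus, competed in YPD at 37°C for 24 hours. Fitness relative to wild type was worked out from changes in genotype frequencies. Genotypes needed ≥ 100 starting reads, and estimates < 0.5 were set to 0.5.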

Variant	yeast fitness
GUUCCGUUAGCGUAAUGGUAACGCGUCUCCCUCCUAAGGAGAAGACUGCGGGUUGCAGUCCCGUACGGAACG	≤ 0.5
GUUCCGUUAGCGUAAUGGUAACGCGUCUCCCUCCUAAGGAGAAGACUGCGGGUUCGAGUCUCGUACGGAACG	0.949
GUUCCGUUAACGUAAUGGUAACGAGUCUCCCUCCUAAGGAGAAAACUGCGGGUUCGAGUCCCGUACGGAACG	≤ 0.5
GUUCCGUUAACGUAAUGGUAACGCGUCUCCGUCCUAAGGAGAAGACUGCGGAUUCGAGUCCCGUCCGGAACG	≤ 0.5
GUUCCGUUAACGUAAUGGUAACGCGUCUCCCUCCUAAGGAGAAGACUGCGGGUUAGAGUCCCGUUCCGAACG	0.506
GUUCCGUUAACGUAAUGGUAACGCGUCACCCUCCUAAGAAGAAGACUACGGGUUCGAGUCGCGUAGGGAACG	≤ 0.5
GUUCCGUUAGCCUCAUGGUAACGCGUCUCCCUCCUAAGGAGAAGACUGCGGGUUCGAGUCCCGUACGGAACG	0.535
GUUCCGUUAGCCUAAUGGUAACGCGUCUCCCUCCUAAGGAGAAGACUGCGGGUUCGAGUCCCGUGCCGGACG	≤ 0.5
GUUCCGUUAGCCUAAUGGUAACGCGUCUCCAUGCUAAGGAGACGACUGCGGGUUCGAGUCCCGUACGGUCCG	≤ 0.5
GUUCCGUUAGCCUAAUAGUAAGGCGUCUCUCUCGUAAGGAGAAGACUGUGGGUUCGAGGCCCGUACGGAACG	≤ 0.5
GUUCCGUUAGCUUUAUGGUAACGCGUCUCCCUCCUAAGGAGAAGACUGCGGGACCGAGUCCCGUACGGAACG	≤ 0.5
GUUCCGUUAGCGUAAUAGUAAGGCGUCUCCCUCCUAAGGGCAAGACUGCGGGUUCGAGUCCCGUACGGAACG	≤ 0.5
GUUCCGUUAGCGUAAUCGUAACGCGUCUCCCUCCUAAGGAGAUGACUGCGGGUUCGAGUCCCGUACGGAACG	≤ 0.5
GUUCCGUUAGCGUAAUGAUACCGCGUCUUCCUCCUAAGGAGAAGACUGCGGGUUCGACUCCCGUAGGGAACG	≤ 0.5
GUUCCGUUAGCGUAAUGGUAACACCUCCCCCUCCUAAGGAGAAGACUGCGGGUUCGUGUCCCGUACGGAUCG	≤ 0.5
GUUCCGUUAGCGUAAUGGUAACGCAUCUCCCUCCUAAGGAGAGGACUGCGGGUUCGAGUCCCGUUCGGAACG	≤ 0.5
GUUCCGUUAGCGUAAUGGUAACGCCUCUCCCUCCUAAGGAGAAGACUGCGGGUUCGAGUCCCGUACGGAACG	0.931
GUUCCGUUAGCGUAAUGGUAACGCGUCUCCCUCCUAACGACAAGGCUGCGGGUUCGAGUCCCGUACGGAACG	≤ 0.5
GUUCCGUUAGCGUAAUGGUAACGCGUCUCCCUCCUAAGAAGAAGGCUGCAGGUUCGAGUCCCGUACGGAACG	≤ 0.5

Variant	yeast fitness
GUUCCGUUAGCGUAAUGGUAACGCGUCUCCCUCCUAAGAAGAAGGCUGCAGGUUCGAGUCCCUUACGGUACG	≤ 0.5
GUUCCGUUAGCGUAAUGGUAACGCGUCUCCCUCCUAAGCAGCAGACUGAGGGUUCGAGUCCCGUACGGAACG	≤ 0.5
GUUCCGUUAGCGUAAUGGUAACGCGUCUCCCUCCUAAGGAGAAAAUUGCGGGUUCGAGUCCCGUACGGCACG	0.787
GUUCCGUUAGCGUAAUGGUAACGCGUCUCCCUCCUAAGGAGAACACUGCGGGUUCGAGUCCCGUAUGGAACG	0.552
GUUCCGUUAGCGUAAUGGUAACGCGUCUCCCUCCUAAGGAGAAUACUGCGGGUUCGAGUCCCGUACGGAACG	0.766
GUUCCGUUAGCGUAAUGGUAACGCGUCUCCCUCCUAAGGAGAAGACUGCAGGUUCGAGUCCCGUACAGAACG	0.652
GUUCCGUUAGCGUAAUGGUAACGCGUCUCCCUCCUAAGGAGAAGACUGCCGGUUCGAGUCCCGUACGGAACG	0.947
GUUCCGUUAGCGUAAUGGUAACGCGUCUCCCUCCUAAGGAGAAGACUGCGAGUUCGAGUUCCGUACAGAACG	0.588
GUUCCGUUAGCGUAAUGGUAACGCGUCUCCCUCCUAAGGAGAAGACUGCGCGUUCGAGUCCCGUACGGAACG	0.539
GUUCCGUUAGCGUAAUGGUAACGCGUCUCCCUCCUAAGGAGAAGACUGCGCCUUCGAGUCCCGUACGGAACG	≤ 0.5
GUUCCGUUAGCGUAAUGGUAACGCGUCUCCCUCCUAAGGAGAAGACUGCGGAUUCGAGUCCCGUACGGAACG	0.687
GUUCCGUUAGCGUAAUGGUAACGCGUCUCCCUCCUAAGGAGAAGACUGCGGGUUCAAGUCCCGUACGGAACG	1
GUUCCGUUAGCGUAAUGGUAACGCGUCUCCCUCCUAAGGAGAAGACUGCGGGUUCAAGUCCCGUACGGACCG	1.03
GUUCCGUUAGCGAAAUGGUAACGAGUCUCCCUCCUAAGGAGAAGCCUGCGGGUUCGAGUCCCGUACGGAACG	≤ 0.5
GUUCCGUUAGCGCAAUGGCAACGCGUCUCCCUCUUAAGGAGAAGACUGCGGGUUCGAGUCCCGUACGGAACG	0.549
GUUCCGUUAGCGUAAAGGUAACGCGUCUCCCUCCUAAGGAGCAGACUGCGGGCUCGAGUCCAGUACGGAACG	≤ 0.5
GUUCCGUUAGCGUAAAGGUAACGCGUCUCGCUCCUAAGGAGAAGACUGCGGGUUCGCGUCCCGUACGGAACG	≤ 0.5
GUUCCGUUAGCGUAACGGUCACGCGUCUCCCUCCUAAGGAGAAGACUGCGGGUUCGAGUCUCGUACGGAACG	≤ 0.5
